Variants at the floor of the assay were thinned out.
B1: tRNA (parent)
chain: GUUCCGUUGGCGUAAUGGUAACGCGUCUCCCUCCUAAGGAGAAGACUGCGGGUUCGAGUCCCGUACGGAACG

Variants of: B1
Experiment: yeast fitness relative to wild type (ratio to wild type); higher = fitter; tRNA-Arg(CCU), competitive growth, 37 C, YPD
In short: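 A pool of Saccharomyces cerevisiae strains, each with a tRNA-Arg(CCU) gene variant at the native genomic locus, was competed in YPD at 37°C for 24 hours across six parallel replicates. The variants had been chemically synthesised at a 3% per-site mutation rate over 69 sites, and gene amplicons before and after competition were read by 100-nucleotide paired-end sequencing. Darwinian fitness relative to wild type rested on changes in genotype frequencies. Genotypes required ≥ 100 starting reads, and estimates < 0.5 were set to 0.5.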

Going from GUUCCGUUGGCGUAAUGGUAACGCGUCUCCCUCCUAAGGAGAAGACUGCGGGUUCGAGUCCUCUACGGACCG [C62U G63C A70C] to GUUCCGUUGGCGUAAUGGUAACGCGUCUCCCUCCUAAGGAGAAGACUGCGGGUUCGAGUCCCAUAGGGAACG [G63A C66G], the yeast fitness rises from no more than 0.5 to 0.678.

Compared with GUUCCGUUGGCGUAAUGGUAACGCGUCUCCCUCCUAAGGAGAAGACUGCGGGUUCGAGUCCCAAACGGAACG [G63A U64A], GUUCCGUUGGCGUAAUGGUAACGCGUCUCCCUCCUAAGGAGAAGACUGCGGGUUCGAGUCCCCUUCGGAACG [G63C A65U] is lower in yeast fitness: 0.864 for the first, 0.735 for the second.

First: GUUCCGUUGGCGUAAUGGUAACGCGUCUCCCUCCUAAGGAGAAGACUGCGGGUUCGAGUCCCGAACGUAACG [U64A G68U]
Second: GUUCCGUUGGCGUAAUGGUAACGCGUCUCCCUCCUAAGGAGAAGACUGCGGGUUCGAGUCCCGAACGCAACG [U64A G68C]
The yeast fitness of the first is higher: 0.728 for the first, 0.709 for the second.

First: GUUCCGUUGGCGUAAUGGUAACGCGUCUCCCUCCUAAGGAGAAGACUGCGGGUUCGAGUCCCAUCCGGAACG [G63A A65C]
Second: GUUCCGUUGGCGUAAUGGUAACGCGUCUCCCUCCUAAGGAGAAGACUGCGGGUUCGAGUCCCGCACGGUACG [U64C A69U]
The yeast fitness of the first is lower: 0.942 for the first, 1.07 for the second.

Going from GUUCCGUUGGCGUAAUGGUAACGCGUCUCCCUCCUAAGGAGAAGACUGCGGGUUCGAGUCCCGCACGGCACG [U64C A69C] to GUUCCGUUGGCGUAAUGGUAACGCGUCUCCCUCCUAAGGAGAAGACUGCGGGUUCGAGUCCUGUAGGGAGCG [C62U C66G A70G], the yeast fitness falls from 0.983 to 0.574.

Compared with GUUCCGUUGGCGUAAUGGUAACGCGUCUCCCUCCUAAGGAGAAGACUGCGGGUUCGAGUCCCGCACGGAUCG [U64C A70U], GUUCCGUUGGCGUAAUGGUAACGCGUCUCCCUCCUAAGGAGAAGACUGCGGGUUCGAGUCCCGCACGGAGCG [U64C A70G] is lower in yeast fitness: 0.953 for the first, 0.844 for the second.

Going from GUUCCGUUGGCGUAAUGGUAACGCGUCUCCCUCCUAAGGAGAAGACUGCGGGUUCGAGUCCCAUACAGGACG [G63A G67A A69G] to GUUCCGUUGGCGUAAUGGUAACGCGUCUCCCUCCUAAGGAGAAGACUGCGGGUUCGAGUCCCGAUCGGAUCG [U64A A65U A70U], the yeast fitness rises from no more than 0.5 to 0.601.

First: GUUCCGUUGGCGUAAUGGUAACGCGUCUCCCUCCUAAGGAGAAGACUGCGGGUUCGAGUCCCUUACGGAACG [G63U]
Second: GUUCCGUUGGCGUAAUGGUAACGCGUCUCCCUCCUAAGGAGAAGACUGCGGGUUCGAGUCCCCUACGGAACG [G63C]
The yeast fitness of the first is higher: 0.825 for the first, 0.812 for the second.

First: GUUCCGUUGGCGUAAUGGUAACGCGUCUCCCUCCUAAGGAGAAGACUGCGGGUUCGAGUCCCAUACGGAACG [G63A]
Second: GUUCCGUUGGCGUAAUGGUAACGCGUCUCCCUCCUAAGGAGAAGACUGCGGGUUCGAGUCCCCUACCGACCG [G63C G67C A70C]
The yeast fitness of the first is higher: 0.853 for the first, 0.778 for the second.

Going from GUUCCGUUGGCGUAAUGGUAACGCGUCUCCCUCCUAAGGAGAAGACUGCGGGUUCGAGUCCCUAACGGAACG [G63U U64A] to GUUCCGUUGGCGUAAUGGUAACGCGUCUCCCUCCUAAGGAGAAGACUGCGGGUUCGAGUCCUGUAUAGAACG [C62U C66U G67A], the yeast fitness falls from 0.676 to 0.52.

First: GUUCCGUUGGCGUAAUGGUAACGCGUCUCCCUCCUAAGGAGAAGACUGCGGGUUCGAGUCCCCUUCGGAUCG [G63C A65U A70U]
Second: GUUCCGUUGGCGUAAUGGUAACGCGUCUCCCUCCUAAGGAGAAGACUGCGGGUUCGAGUCCUGAACGGAACG [C62U U64A]
The yeast fitness of the first is lower: 0.558 for the first, 0.735 for the second.

First: GUUCCGUUGGCGUAAUGGUAACGCGUCUCCCUCCUAAGGAGAAGACUGCGGGUUCGAGUCCUGUAGGGAACG [C62U C66G]
Second: GUUCCGUUGGCGUAAUGGUAACGCGUCUCCCUCCUAAGGAGAAGACUGCGGGUUCGAGUCCUGUAAGGAACG [C62U C66A]
The yeast fitness of the first is higher: 0.731 for the first, 0.686 for the second.

First: GUUCCGUUGGCGUAAUGGUAACGCGUCUCCCUCCUAAGGAGAAGACUGCGGGUUCGAGUCCCCUACAGAACG [G63C G67A]
Second: GUUCCGUUGGCGUAAUGGUAACGCGUCUCCCUCCUAAGGAGAAGACUGCGGGUUCGAGUCCCGCCCGGAACG [U64C A65C]
The yeast fitness of the first is lower: 0.692 for the first, 0.891 for the second.

First: GUUCCGUUGGCGUAAUGGUAACGCGUCUCCCUCCUAAGGAGAAGACUGCGGGUUCGAGUCCUGUACGCGACG [C62U G68C A69G]
Second: GUUCCGUUGGCGUAAUGGUAACGCGUCUCCCUCCUAAGGAGAAGACUGCGGGUUCGAGUCCCAUACGGUACG [G63A A69U]
The yeast fitness of the first is lower: 0.567 for the first, 0.856 for the second.

First: GUUCCGUUGGCGUAAUGGUAACGCGUCUCCCUCCUAAGGAGAAGACUGCGGGUUCGAGUCCUAUACGGAACG [C62U G63A]
Second: GUUCCGUUGGCGUAAUGGUAACGCGUCUCCCUCCUAAGGAGAAGACUGCGGGUUCGAGUCCUCUACGGAACG [C62U G63C]
The yeast fitness of the first is lower: 0.719 for the first, 0.752 for the second.

First: GUUCCGUUGGCGUAAUGGUAACGCGUCUCCCUCCUAAGGAGAAGACUGCGGGUUCGAGUCCCCUACGGUACG [G63C A69U]
Second: GUUCCGUUGGCGUAAUGGUAACGCGUCUCCCUCCUAAGGAGAAGACUGCGGGUUCGAGUCCCCUACGGCACG [G63C A69C]
The yeast fitness of the first is higher: 0.709 for the first, 0.629 for the second.

First: GUUCCGUUGGCGUAAUGGUAACGCGUCUCCCUCCUAAGGAGAAGACUGCGGGUUCGAGUCCCAUACCGAACG [G63A G67C]
Second: GUUCCGUUGGCGUAAUGGUAACGCGUCUCCCUCCUAAGGAGAAGACUGCGGGUUCGAGUCCCGAAGGGAACG [U64A C66G]
The yeast fitness of the first is higher: 0.707 for the first, 0.7 for the second.

First: GUUCCGUUGGCGUAAUGGUAACGCGUCUCCCUCCUAAGGAGAAGACUGCGGGUUCGAGUCCCGAAUGGAACG [U64A C66U]
Second: GUUCCGUUGGCGUAAUGGUAACGCGUCUCCCUCCUAAGGAGAAGACUGCGGGUUCGAGUCCUGUACGAAACG [C62U G68A]
The yeast fitness of the first is higher: 0.942 for the first, 0.838 for the second.

Going from GUUCCGUUGGCGUAAUGGUAACGCGUCUCCCUCCUAAGGAGAAGACUGCGGGUUCGAGUCCCCCACGGAACG [G63C U64C] to GUUCCGUUGGCGUAAUGGUAACGCGUCUCCCUCCUAAGGAGAAGACUGCGGGUUCGAGUCCUGUACGGAUCG [C62U A70U], the yeast fitness rises from 0.969 to 0.996.

From the RNAGym collection of RNA variant scans (doi:10.1126/science.aae0568)
